MDM2 E3 inh – blocks human Mdm2 ubiquitin ligase activity; Q00987; cell-based MDM2 ubiquitination luciferase reporter, 2 h; 0 = plate control, 100 = twice control, blank-subtracted; signal enhancement, % at 5 µM; actives 0.11% (n = 210,000);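 active = signal enhancement of 30% or more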;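 also: luminescence tracks abundance of the self-degrading MDM2-luciferase fusion protein; higher signal means inhibition of MDM2 E3 ligase activity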
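system = mammalian cells stably expressing self-ubiquitinating, self-degrading MDM2 E3–luciferase fusion | quantity = 2000 cells per well seeded | incubation = 4 h cell settling then 2 h compound exposure, 37 °C | signal = SteadyLite luminescence, 15 min reagent step | benchmarks = plate control and blank wells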
Tb hexokinase – T. brucei hexokinase 1 inhibition; inhibition, % at 10 µM; recombinant TbHK1, G6PDH-coupled NADH A340; actives 0.11% (n = 220,000);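 active = inhibition of 50% or more in the single-dose primary screen; inactive = inhibition below 50%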
14-3-3 Bad inh – disrupts binding of bovine 14-3-3 zeta to phospho-Bad peptide; TR-FRET 14-3-3zeta/Dy647-pBad peptide displacement, 1 h; inhibition, % at 21.7 µM; actives 0.71% (n = 220,000); AID 781;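 active = inhibition above about 70%, limit read from the data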;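 also: 0% = full 14-3-3 plus peptide FRET controls and 100% = background without 14-3-3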
Target sequence (P63103 whole entry, looked up): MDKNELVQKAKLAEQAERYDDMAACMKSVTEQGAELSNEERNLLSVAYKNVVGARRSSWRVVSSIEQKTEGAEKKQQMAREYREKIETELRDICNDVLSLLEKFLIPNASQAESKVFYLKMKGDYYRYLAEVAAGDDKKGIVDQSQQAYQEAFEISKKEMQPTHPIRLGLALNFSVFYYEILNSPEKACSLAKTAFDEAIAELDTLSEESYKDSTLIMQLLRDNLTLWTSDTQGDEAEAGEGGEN
Hck Nef HTS – inhibitors of human Hck kinase activated by Nef | Recombinant Hck-YEEI plus Nef, Z-Lyte FRET kinase assay | actives 0.68% (n = 220,000) | inhibition, % at 20 µM | AID 463187 | P08631;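 active = Hck-Nef kinase inhibition above about 50%, limit read from the data; inactive = inhibition below that limit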;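 also: 0% = DMSO with Hck plus Nef and 100% = Hck alone without Nef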
Wee1 stabilizer – human Wee1 degradation inhibition, primary screen. AID 1321. reporter increase, % at 5 µM. actives 1.2% (n = 220,000). HeLa Luc-Wee1K328M stability, luciferase luminescence; 100% = proteasome inhibitor MG132 effect. P30291;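 active = activation above the mean of all tested compounds plus 3 SD, set per screening run, cut at about 8.8% in these data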;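 also: cells exposed to compound for 20 h before luminescence read; 0% = DMSO alone and 100% = MG132 at 30 µM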
* marks the source's active call; other numbers are inactive results; · = no result shown; + = active, no number; [ ] = another dose, or the depositor's remark. Rows were chosen to be rich in hits. Some 2.7% of all compounds tested hit in one or more screens of this group.

SMILES	MDM2 E3 inh	Tb hexokinase	14-3-3 Bad inh	Hck Nef HTS	Wee1 stabilizer
COCCCNC(=O)c1c(N)n(-c2cccc(S(N)(=O)=O)c2)c2nc3ccccc3nc12	-5	-21	-2	64*	0
CCc1cccc(NC(=O)C2CCCC2)c1	-11	-2	2	0	-1
CC(=O)Nc1ccc(S(=O)(=O)N(Cc2ccccc2)c2ccccc2F)cc1	1	0	-9	19	-4
Cc1ccccc1OCC(=O)NCCC1=CCCCC1	-5	-7	82*	2	-2
CCCCc1ccc(NC(=S)N2CCCC(C)C2)cc1 (stereo not given)	-9	3	-10	2	-2
COc1ccc(C(=O)NC(NC(=S)Nc2ccc(S(N)(=O)=O)cc2)C(Cl)(Cl)Cl)cc1 (stereo not given)	-5	6	0	5	-1
COc1ccc(OCc2nc(C#N)c(N3CCN(c4ccc(OC)cc4)CC3)o2)cc1	-28	2	-12	22	-1
CCN1CCN(CCOCCOc2ccccc2-c2ccccc2)CC1	-25	9	71*	12	0
Cn1c(O)c(/C=C2\C=NN=C2c2ccccc2)sc1=S	0	-13	6	7	9.6*
COc1ccc(CN(CCN2CCOCC2)C(=O)c2c(F)cccc2F)cc1OC	-5	-6	80*	1	1
CC(C)(C)NC(=O)c1sccc1C(=O)O	19	-6	77*	4	1
Cc1nc(=O)c(-c2ccccc2)c(C)n1CCCCCC(=O)O	-7	0	3	1	0
O=C(CSc1nc2ccccc2c(=O)n1Cc1ccco1)NCc1ccco1	-16	4	88*[fluorescence artefact?]	7	-2
Cc1cc(=O)[nH]c(N/N=C/c2ccccn2)n1	0	-8	11	3	4
Cc1ccc(NC(=O)c2nc[nH]c2C(=O)N[C@@H](C)C(=O)OC(C)(C)C)cc1	-5	-10	-10	26	·
O=C(NCc1ccccc1Cl)C(=O)NCC1OCCN1S(=O)(=O)c1cccs1 (stereo not given)	-11	-3	-19	25	-3
CCn1c(=N)c(C(N)=O)cc2c(=O)n3cccc(C)c3nc21	·	-8	·	+	5
CC1CC(C)CN(C2CCN(Cc3cccnc3)CC2)C1 (stereo not given)	-6	-2	79*	5	2
Cc1ccc2cn[nH]c2c1[N+](=O)[O-]	-20	-18	-1	19	6
O=C1CCCC(=O)N1c1ccc(Oc2ccc(Cl)cc2)cc1	-10	35	10	-1	4
O=C(Cc1ccccc1)Nc1ccccc1N1CCCC1	-3	10	-8	17	-3
COc1ccc(C(=O)NNS(=O)(=O)c2ccccc2)cc1	-11	-1	5	3	0
COc1ccc(Nc2nc(NCc3ccco3)nc(N/N=C/c3ccccc3)n2)cc1	-6	-2	81*	0	0
COc1cc2c(cc1OC)C1(CCCC1)CNC2c1cccc([N+](=O)[O-])c1 (stereo not given)	-24	5	-1	6	1
O=C(COc1cccc2ccccc12)NCc1cccnc1	-10	6	3	18	-3
SMILES	MDM2 E3 inh	Tb hexokinase	14-3-3 Bad inh	Hck Nef HTS	Wee1 stabilizer
O=[N+]([O-])c1ccc(NC(=S)N2CCc3ccccc3C2)cc1	·	-7	-3	-1	0
O=C(O)Cn1c(-c2cscn2)nc2ccccc21	-7	-2	72*	2	0
CCCCCc1ccc(OCCOCCn2c[n+](C)c3ccccc32)c(CCCCC)c1	-17	11	91*	40	1
Cc1ccc(NC(=O)CCC(=O)N/N=C/c2cccs2)cc1	-10	-7	86*	1	0
CN(CCC#N)C(=O)COC(=O)c1c2c(nc3ccccc13)/C(=C/c1ccco1)CC2	-10	-13	-10	6	10*
O=C(c1ccccc1F)N1CCN(CC2CC3C=CC2C3)CC1 (stereo not given)	-6	1	81*	0	1
CC(=O)c1cccc(NC2c3ccccc3C(=O)N2Cc2ccc3c(c2)OCO3)c1 (stereo not given)	-8	-4	-2	3	9.1*
COc1cccc(CNC(=O)C2CCN(Cc3cnn(-c4ccccc4)c3-n3cccc3)CC2)c1	-26	-1	-6	-22	8.9*
C=CCNC(=S)Nc1ccc(N(C)C)cc1	-3	-10	-14	17	5
O=C(c1cccs1)N1CCN(Cc2ccncc2)CC1	-28	2	73*	1	3
CCCCCC(=O)Nc1c(-c2ccc(OC)cc2)c(=O)c2ccccc2n1C	9	-28	16	-5	9.9*
CC1CCCC(NC(=O)C2CCC(CNc3c(N4CCCCC4)c(=O)c3=O)CC2)C1C (stereo not given)	-3	-7	90*	31	2
Cc1cc(C)nc(SCc2ccc(C(=O)N/N=C/c3ccncc3)cc2)n1	2	-3	5	9	-3
COc1ccccc1-c1cc(SC)c(C#N)c(=O)o1	36*	-10	-10	9	-5
CC(=O)Nc1nc2ccccc2n1Cc1ccccc1Cl	-8	-7	7	30	-1
CCC(c1nnnn1CCOC)N1CCN(Cc2ccccc2OC)CC1 (stereo not given)	-14	-2	88*	0	1
c1ccc2c(c1)OCCOCCOc1ccccc1OCCOCCO2	-14	4	-12	-1	1
COc1ccc(S(=O)(=O)N=C2C=C(C)C(=O)C(C)=C2)cc1	-15	-7	72*	1	0
O=C(NC1CCC(O)CC1)c1ccc(-c2ccc([N+](=O)[O-])cc2)o1 (stereo not given)	·	-49	20	25	2
CC(C)n1cnc2c(N(C)c3ccccc3)nc(N(CCN(C)C)Cc3ccccc3)nc21	35*	7	-2	32	·
COc1cccc(NC(=O)CSc2nc3c(sc4ccccc43)c(=O)n2CCN(C)C)c1	-18	-5	-11	-9	-1
COc1ccc([C@@]2(O)c3c(ccc(CC=C(C)C)c3O)NC(=O)[C@@H]2OC)cc1	-23	-14	-2	29	·
N#C/C(=C/c1ccc([N+](=O)[O-])cc1)C(N)=O	-19	-7	-8	26	11*
O=C(CCN1CCN(c2ccccc2)CC1)N/N=C/c1ccccc1OC(F)F	10	-3	-15	-11	-4
Cc1cc(-c2nnc(CCC(=O)N(C)Cc3cccc4ccccc34)o2)no1	-4	3	1	13	-2
COc1ccc(NC(=S)N2CCN(c3ncccn3)CC2)c(OC)c1	·	-13	-4	17	3
O=C(CC(Nc1ccccc1)c1ccccc1)C1CC1 (stereo not given)	-4	10	25	13	2
COc1ccc(C(=O)NCC(=O)N/N=C/c2cn[nH]c2-c2ccccc2)cc1	-10	2	-7	10	4

Compound activity deposited in PubChem BioAssay by several laboratories.
